Sequences and labels used below:
B1: tRNA (parent)
chain: GUUCCGUUGGCGUAAUGGUAACGCGUCUCCCUCCUAAGGAGAAGACUGCGGGUUCGAGUCCCGUACGGAACG

Fewer inactive variants are shown than the library holds.

In the data set the parent is B1. The data set is described as follows: yeast fitness relative to wild type (ratio to wild type); higher = fitter; tRNA-Arg(CCU), competitive growth, 37 C, YPD. The method, boiled down:
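For this measurement, the tRNA-Arg(CCU) gene was varied by chemical synthesis at a 3% per-site mutation rate across 69 sites, and each variant was placed at the native genomic locus in Saccharomyces cerevisiae. The pooled strains went through a 24-hour competition in YPD at 37°C in six parallel replicates, with amplicons from start and end populations read by 100-nucleotide paired-end sequencing. Darwinian fitness relative to wild type followed from the change in each genotype's frequency. Genotypes needed ≥ 100 starting reads, and estimates < 0.5 were set to 0.5.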
On to GUUCCGUUGGCAUAAUGGUAACGCGUCUCCCUCCUAAGGAGAAGACUGCGGGUUCGAGUCCUGUACGGAGCG [G12A C62U A70G], for which the yeast fitness came to 0.69.

For the variant GUUCCGUUGGCAUAAUGGUAACGCGUCUCUCUCCUAAGGAGAAGACAGCGGGUCCGAGUCCCGUACGGAACG [G12A C30U U47A U54C], the yeast fitness is at most 0.5.

Consider GUUCCGUUGGCAUAAUGGUAACGCGUCUCCACCCUAAGGAGAAGACUGCGGGCUCGAGUGCCGUACGGAACG [G12A C31A U32C U53C C60G], for which the yeast fitness is at most 0.5.

As for GUUCCGUUGGCAUAAUGGUAACGCGUCUCUCUCCUAAGGAGAAGACUGCGGGUACGAGUCCCGUACGGAACG [G12A C30U U54A], the yeast fitness was found to be 0.52.

Turning to GUUCCGUUGGCAUAAUGGUAACGCGUCUCUCUCCUAAGGAGAAGACUGCGGGUCCGAGUCCCGUACGGAACG [G12A C30U U54C], the yeast fitness was at most 0.5.

Take GUUCCGUUGGCAUAAUGGUAACGCGUCUCCCUCCUAAGGAGAAGACUGGGGGUUCGAGUCCCGUACGGCACG [G12A C49G A69C]: the yeast fitness was 0.551.

On to GUUCCGUUGGCAUAAUGGUAACGCGUCUCCCUCCUAAGGAGAAGACUGCGGGUUUGAGUCCCGUAGGGAACG [G12A C55U C66G], for which the yeast fitness came out at 0.569.

Take GUUCCGUUGGCAUAAUGCUAACGCGUCUCCCUCCUAAGGAGAAGACUGCGGGUUCGAGUCCUCUACGGACCG [G12A G18C C62U G63C A70C]: the yeast fitness is at most 0.5.

In the case of GUUCCGUUGGCAUAAUGGUAACGCGUCUCACUCCUAAGGAGAAGAGUGCGGGUUCGAGUCCCGUACGGAACG [G12A C30A C46G], the yeast fitness stood at 0.649.

As to GUUCCGUUGGCAUAAUGAUAUCGCGUCUCCCUCCUAAGGAAAAGAUUGCGGGUUCGAGUCCCGUACGGAACG [G12A G18A A21U G41A C46U], the yeast fitness was determined as 0.535.

Take GUUCCGUUGGCAUAAUGGUAACGCGUCUCGCUCCUAAGGAGAAGACCGCGGGUCCGAGUCCCGUACGGAACG [G12A C30G U47C U54C]: the yeast fitness is at most 0.5.

Turning to GUUCCGUUGGCAUAAUGAUAACGCGUCUCCUUCCUAAGGAGAAGACUGCGGGUUCGAGUCCCGUACGGAGCG [G12A G18A C31U A70G], the yeast fitness was at most 0.5.

In the case of GUUCCGUUGGCAUAAUGGUAACGCGUCUCCAUCCUAAGGAGGAGACUGCGGGUUCGUGACCCGUACGGAACG [G12A C31A A42G A57U U59A], the yeast fitness is at most 0.5.

For GUUCCGUUGGCAUAAUGGUAACGCGUCUCCCUCCUAAGGAGAAGACUGCGGGUUCGAGUCCCGUAAGGAACG [G12A C66A], the yeast fitness came out at 0.654.

In the case of GUUCCGUUGGCAUAAUGGUAACGCGUCUCCCUCCUAAGGAGAAGACUGCGGGUUCGAGUCCCGUAUGGAACG [G12A C66U], the yeast fitness stood at 0.834.

Consider GUUCCGUUGGCAUAAUGGUAACGCGUCUCCCUCCUAAGGAGAAGACUGCGGGUUCGAGUCCCGUAGGGAACG [G12A C66G], for which the yeast fitness came out at 0.79.

As for GUUCCGUUGGCAUAAUGGUAACGCGUCUCCGUCCUAAGGAGAAGACUCCGGGUUCGAGUCCCGUAGGGAACG [G12A C31G G48C C66G], the yeast fitness was at most 0.5.

Consider GUUCCGUUGGCAUAAUGCUAACGCGUCUCCCUCCUAAGGAGUAGACUGCGGGUUCGAAUCCCGUACGAAACG [G12A G18C A42U G58A G68A], for which the yeast fitness was at most 0.5.

For the variant GUUCCGUUGGCAUAAUUGUAACGCGUCUCCCUCCUAAGGAGAAGACUGGGGGUUCGAGUUCCGUACGAAACG [G12A G17U C49G C60U G68A], the yeast fitness was at most 0.5.

For GUUCCGUUGGCAUAAUGGUAACGCGUCUCCCUCCUAAGGAGAAGAUUGCGGGUUCGAGUCCCGUUCGGAACG [G12A C46U A65U], the yeast fitness amounted to 0.998.

GUUCCGUUGGCAUAAUGGUAACGCGUCUCCCUCAUAAGGAGAGGACUGCGGGUUCGAGUCCCGUACGGAACG [G12A C34A A43G]: the yeast fitness worked out at 0.531.

As to GUUCCGUUGGCAUAAUGGUAACACGUCUCCCUCCGGAGGAGAAGACUGCGGGUUCGCGUCCUGUACGGAACG [G12A G23A U35G A36G A57C C62U], the yeast fitness is at most 0.5.

For GUUCCGUUGGCAUAAUGCUAACGCGUCUCCCUUCUAAGGAGAAGACUGCGGGUUCGAGUCCCGUACGGCACG [G12A G18C C33U A69C], the yeast fitness is 0.528.

As for GUUCCGUUGGCAUAAUAGUAACGCGACUCCCUCCUAAGGUGAAGACUGCGGGUUCGAGUCCCGUACGGAACG [G12A G17A U26A A40U], the yeast fitness is at most 0.5.

For the variant GUUCCGUUGGCAUAAUGAUAUCGCGUCUCCCUCCUAAGGAAAAGACUGCGGGUUCGAGUCCCGUACGGAACG [G12A G18A A21U G41A], the yeast fitness was determined as 0.877.

Turning to GUUCCGUUGGCAUAAUCGUAACGCCUCUGCCUCCUUAGAAGAAGAUUGCGGGUUUGAGUCCCGUACGGAACG [G12A G17C G25C C29G A36U G39A C46U C55U], the yeast fitness was at most 0.5.

Regarding GUUCCGUUGGCAUAAUGCUAACGCGUCUCCCUCCUCAGGAGAAGACUGCGGGUUCGAGUCCCGUACGGAACG [G12A G18C A36C], the yeast fitness amounted to 0.537.

GUUCCGUUGGCAUAAUGGUAACGCGUCUCCCUGCUAAGGAGAAGAUUGCCGGUUCGAGUCCCGUACGGAACG [G12A C33G C46U G50C]: the yeast fitness was 0.595.

As to GUUCCGUUGGCAUAAUGGUAACGCGUCUCCGUCAUAAGGAGAAGACUGCGGGUUCGAGUCCCGUACGGAACG [G12A C31G C34A], the yeast fitness was determined as 0.585.

As to GUUCCGUUGGCAUAAUGGUAACGCGUCUCCCUCCUAAGGAGAAGACUGCGGGUUAGAGUCCCGUACAGAGCG [G12A C55A G67A A70G], the yeast fitness is at most 0.5.

In the case of GUUCCGUUGGCAUAAUGGUAACGCGUCUCGCUCCUAAGGAGAAGACUGAGAGUUCGAGUCCCGUACGGAACG [G12A C30G C49A G51A], the yeast fitness was at most 0.5.

In the case of GUUCCGUUGGCAUAAUGCCAACGCGUCUUCCUCCUAAGGAGAAGACUGCGGGUUCGAGUCCCGUACGGAACG [G12A G18C U19C C29U], the yeast fitness was at most 0.5.

As for GUUCCGUUGGCAUAAUGGUAACGCGUCUCCCUCCUAAGGAGAAGAUUGCGGGUUCGAGUCCCGUACGGAACG [G12A C46U], the yeast fitness was determined as 0.9.

Take GUUCCGUUGGCAUAAUGCUAACGCGUCUCCCUCCUAAGGAGUAGACUGCGGGUUCGAGUCCCGUACGGAACG [G12A G18C A42U]: the yeast fitness amounted to 0.65.

Turning to GUUCCGUUGGCAUAAUGGUAACGCGUCUCCUUCCUAAGGAAAAGACUGCGGGUUCGAGUCCCGUACGGAACG [G12A C31U G41A], the yeast fitness worked out at 0.686.

With GUUCCGUUGGCAUAAUGGUAACGCGUCUCCUUCCUAAGGAGAAGACUGCGGGUUGGAGUCCCGUACCGAACG [G12A C31U C55G G67C], the yeast fitness is at most 0.5.

On to GUUCCGUUGGCAUAAUGGUAACGCGUCUCCCUCCUAAGGAGAAGAUUGCGCGUUCGAGUCCCGUACGGAACG [G12A C46U G51C], for which the yeast fitness was at most 0.5.

For the variant GUUCCGUUGGCAUAAUGGUAACGCGUCUCCCUCCUAAGGAGAAGAUUGCGCGUUCGAGUCCCGUACGGAUCG [G12A C46U G51C A70U], the yeast fitness was found to be 0.534.
